T cell HTS – T cell immune modulation candidate. 2C CD8+ T cell-vesicle binding, flow cytometry; active compounds read low. response (vesicle binding), % at 7 µM. hit rate 0.068% among 330,000;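 active = response, share of CD8 T cells binding vesicles, and their 90th percentile fluorescence all below set limits, cut at about 80% in these data, passing the limit was not always enough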;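 also: values below 100% mean blocked vesicle binding to the CD8+ T cells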
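incubation = binding step 1.5 h, 37 °C, antibody labelling 20 min, ice | test system = 2C mouse CD8+ T cells | read-out basis = percent CD8+ FL2 mean versus row control | controls = Peptide-free naked vesicles (low) and QL9 vesicles with 0.7% DMSO vehicle (high) | detection = flow cytometry of vesicle-bound cells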
NR3A LBD binder – modulates the human NR3A ligand-binding domain; NR3A LBD differential scanning fluorimetry, Tm shift; 0% = protein alone, 100% = glycine-bound protein; Tm shift relative to glycine control, % at 25 µM; hit rate 2.5% among 340,000;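 active = melting temperature shift of at least 10% of the positive control shift, at one fixed dose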
Rtt109 HAT inh – blocks Candida albicans Rtt109/Vps75 acetyltransferase activity. purified Rtt109/Vps75, ThioGlo CoA-SH fluorescence, 4 h. Q5AAJ8. hit rate 0.16% among 330,000. inhibition, % at 34.9 µM;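 active = inhibition of at least 50% in every replicate; inconclusive = best replicate reaches 50% inhibition but some replicates fall short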
Target sequence (Q5AAJ8 whole entry, looked up): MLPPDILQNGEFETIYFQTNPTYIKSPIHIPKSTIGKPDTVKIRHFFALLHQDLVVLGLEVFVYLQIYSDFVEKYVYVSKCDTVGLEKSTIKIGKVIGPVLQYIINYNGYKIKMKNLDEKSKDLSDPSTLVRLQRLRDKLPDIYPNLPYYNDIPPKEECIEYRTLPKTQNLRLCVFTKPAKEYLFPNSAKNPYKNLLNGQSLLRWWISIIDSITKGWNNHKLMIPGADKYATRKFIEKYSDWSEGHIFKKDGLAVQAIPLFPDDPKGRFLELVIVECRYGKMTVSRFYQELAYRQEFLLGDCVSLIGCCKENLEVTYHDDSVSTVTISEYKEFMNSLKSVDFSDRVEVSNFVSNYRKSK
GASC-1 inh – human JMJD2C demethylase inhibition. Q9H3R0. GST-JMJD2C(1-420) H3K9me3 demethylation, DELFIA europium. inhibition, % at 2.35 µM. hit rate 0.069% among 330,000;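 active = more than half of a compound's replicate wells show inhibition beyond 50%, single wells judged on their own value; inconclusive = some, but no more than half, of replicates pass 50% inhibition; inactive = no replicate passes 50% inhibition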;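 also: signal counts dimethyl H3K9 product captured on neutravidin plate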
Of the large screens only hits and unclear results are named; the others gave an inactive call. An excerpt weighted towards active compounds, which were near 2.8% of everything screened.

CCOc1ccc(-c2cccc(NS(=O)(=O)c3cc([N+](=O)[O-])ccc3C)c2)nn1	NR3A LBD binder 10.5
O=C(c1cc(S(=O)(=O)N2CCCCC2)ccc1Cl)N1CCOCC1	none
S=C(NCCCc1ccccc1)Nc1ccccc1	none
COC(=O)c1ccc(NC(=O)Nc2ccc(F)cc2F)cc1	none
CCCNC(=O)c1c(O)c2cccc3c2n(c1=O)CCC3	none
Cc1ccc(NC(=O)Nc2cccc(Cl)c2)c(C(=O)O)c1	NR3A LBD binder 12
COc1ccccc1NC(=O)Nc1ccc(NC(=O)c2ccccc2O)cc1	NR3A LBD binder 32
O=C1CCC[C@@H]2Cc3nc4ccc(Cl)cc4cc3[C@@H]3CCN1[C@H]23	none (no result: T cell HTS, GASC-1 inh)
CC(=O)Nc1ccc(NC(=O)c2ccc(S(=O)(=O)N(C)c3ccccc3)cc2)cc1	none
Cc1ccc(/C(O)=C2\C(=O)C(=O)N(c3cc(C)on3)C2c2cccc(Br)c2)cc1 (stereo not given)	none
CSc1ccccc1NC(=O)Nc1cccc(Cl)c1	NR3A LBD binder 10
Cc1ccccc1NC(=O)Cc1nc(COC(=O)c2ncc(Cl)c(Cl)c2Cl)cs1	none (no result: T cell HTS, GASC-1 inh)
O=C(Nc1ccc(OCC(F)(F)C(F)F)c(C(F)(F)F)c1)c1ccccc1O	NR3A LBD binder 33.5
C(=N\Nc1nc(N2CCCCC2)nc(N2CCCCC2)n1)/c1c[nH]c2ccccc12	NR3A LBD binder 10
Clc1ccc(N=c2ssnc2Cl)nc1	GASC-1 inh 54
O=C(CSc1ccccn1)Nc1ccc2c(c1)OCCO2	none
Cc1cc(S(=O)(=O)N2CCOCC2)ccc1OCC(=O)Nc1cccc(F)c1	NR3A LBD binder 36.6
O=C(Nc1nnc(-c2ccncc2)s1)Nc1ccccc1F	none
COc1ccc(/C=C/C(=O)Oc2cccc(/C=N/NC(=O)c3cccc(F)c3)c2)cc1	none
Cc1ccc(-c2n[nH]c(=S)n2/N=C/c2sccc2C)cc1	NR3A LBD binder 15
C=CCOC1=CS(=O)(=O)N(Cc2ccc(Br)cc2)c2ccc(Br)cc21	none (no result: T cell HTS, GASC-1 inh)
c1ccc(-c2ccn3nnnc3n2)cc1	none
CCN1C(=O)/C(=C\C(=O)c2cccs2)c2cc(Br)ccc21	NR3A LBD binder 31.7
Cc1cc(OCc2ccc(C(=O)NN=C3CCCC3)cc2)ccc1Cl	Rtt109 HAT inh 56
O=C(c1cc(-c2cccs2)on1)N1CCN(c2ccc(F)cc2)CC1	NR3A LBD binder 13
O=C(CN1C(=O)NC2(CCCC2)C1=O)OCCOc1ccc(Cl)cc1Cl	none
O=C(Nc1nc(-c2cccs2)cs1)c1ccc([N+](=O)[O-])o1	none
O=C1C=CC(=Nc2cccc3c2C(=O)c2ccccc2-3)O1	none (no result: T cell HTS, GASC-1 inh)
Cc1ccc(-c2csc(N3CCC[C@@H]3C(=O)NCCn3c(-c4ccncc4)nc4ccccc43)n2)cc1	none
O=C(Nc1ccccc1)c1ccc(-c2ccccc2)s1	NR3A LBD binder 14.5
Cc1cc(C(=O)OC(C(=O)Nc2ccc(C)c(Cl)c2)c2ccccc2)c(C)o1 (stereo not given)	NR3A LBD binder 26
Cc1[nH]nc(SCC(=O)Nc2ccc(C#N)cc2)c1[N+](=O)[O-]	NR3A LBD binder 31
Cc1cccc(C(=O)Nc2ccc(C(=O)N/N=C/c3cccnc3)cc2)c1	none
CCCn1c(CN(Cc2ccccc2)Cc2ccccc2)nc2c1c(=O)n(C)c(=O)n2C	NR3A LBD binder 14
C=CC[C@@H](CC(=O)NCCO)C(=O)NCCOC(=O)[C@@H](CC=C)Cc1ccc(F)cc1	none
O=C1CC(SC(=Nc2ccccc2)Nc2ccccc2)C(=O)N1c1ccc(Cl)cc1 (stereo not given)	none
O=C(Nc1cc([N+](=O)[O-])ccc1O)c1cccc([N+](=O)[O-])c1	none
O=C(OCCn1c(=S)sc2ccccc21)c1ccccc1	none (no result: T cell HTS, GASC-1 inh)
Cc1ccc(-c2nc(N/N=C/c3ccncc3)c3ccccc3n2)cc1	none
O=C(CN1C(=O)CCS(=O)(=O)c2ccccc21)Nc1ccc(F)cc1	none
Cc1ccc(NS(=O)(=O)c2cc(C(=O)NCCSc3ccc(C)cc3)ccc2C)cc1	NR3A LBD binder 13 (no result: T cell HTS)
COc1ccc(NC(=S)N2CCc3ccccc32)cc1OC	none
CCSC1OC(C(COC(C)=O)OC(C)=O)C(OC(C)=O)C1NC(C)=S (stereo not given)	none (no result: T cell HTS, GASC-1 inh)
O=C(CN1C(=O)C(=O)N(C2CCCC2)C1=O)Nc1ccccc1OC(F)F	none (no result: Rtt109 HAT inh)
CC(C)CNC(=O)c1ccccc1NC(=O)CSCc1ccccc1	NR3A LBD binder 13.6
COc1ccccc1OCCCOc1c(C)cc(C)cc1Br	NR3A LBD binder 16
Cn1nc(C(F)(F)F)c2cc(C(=O)Nc3ccc(C(F)(F)F)cc3)sc21	NR3A LBD binder 15
O=C(CN1C(=O)/C(=C/c2ccccc2)SC1=S)N1CCN(CCc2ccccn2)CC1	none
c1ccc(-c2cc(-c3ccccc3)on2)cc1	NR3A LBD binder 30.1
N/C(=N\OC(=O)/C=C/c1ccccc1Cl)c1ccncc1	NR3A LBD binder 12
Cn1c(N)c(C(=O)COC(=O)c2ccccc2C(=O)c2ccc(Cl)cc2)c(=O)n(C)c1=O	none
Cc1ccc2nc(/C(C#N)=C\c3ccc(Oc4ccc([N+](=O)[O-])cn4)cc3)[nH]c2c1	NR3A LBD binder 12
O=C(C1CCCN(S(=O)(=O)c2ccc(F)cc2)C1)N1CCCCCC1 (stereo not given)	none
O=C(Nc1ccc(-c2nc3cccnc3s2)cc1)c1ccc(Br)o1	NR3A LBD binder 19.9 (no result: T cell HTS)
Cc1[nH][nH]c(=O)c1C(c1cc([N+](=O)[O-])ccc1O)c1c(C)[nH][nH]c1=O	NR3A LBD binder 10
CCCCCCC#Cc1ccc2c(c1)COc1c3ccccc3nn1-2	T cell HTS 0.0
N#Cc1c(SCC(=O)Nc2ccccc2)nsc1SCC(=O)Nc1ccccc1	NR3A LBD binder 15
CC(C#N)(NC(=O)CN1CCN(S(=O)(=O)c2ccc(Br)cc2Cl)CC1)C1CC1 (stereo not given)	NR3A LBD binder 10
O=S(=O)(c1ccc(Cl)cc1)N1CCN(c2ncccn2)CC1	Rtt109 HAT inh 64
Cc1ccc(S(=O)(=O)N2CCOc3ccccc32)c(C)c1NS(C)(=O)=O	none
CCSc1ccc2c(c1)N(CCCN1CCN(C)CC1)c1ccccc1S2	none (no result: GASC-1 inh)
CCSc1cc(N2CCCC2)nc(-c2ccc(C)cc2)n1	NR3A LBD binder 15
COc1ccc(Cn2cnc3c4cc(F)ccc4n(C)c3c2=O)cc1	NR3A LBD binder 15.4 (no result: Rtt109 HAT inh)
COc1cc2c(cc1NC(=O)Nc1ccccc1)oc1ccccc12	NR3A LBD binder 16
Nc1ncnc2c1ncn2[C@@H]1O[C@H](CNC(=O)[C@@H](N)C2CCCCC2)[C@@H](O)[C@H]1O	NR3A LBD binder 15 (no result: T cell HTS, GASC-1 inh)
CCOc1cc(-c2sc(Nc3cc(C)ccc3OC)n[n+]2-c2ccccc2)ccc1OC	NR3A LBD binder 12.9 (no result: GASC-1 inh)
Cn1c(=O)c2c(ncn2CC(=O)OCCCC(=O)c2ccc(Br)cc2)n(C)c1=O	NR3A LBD binder 18
O=C(CSc1nc2ccc([N+](=O)[O-])cc2[nH]1)c1ccc2ccccc2c1	NR3A LBD binder 23
